ChEMBL document CHEMBL4689842, “EUbOPEN Chemogenomics Library wave 1” (2021)
Values joined by “and” are separate entries in the source; they are usually repeats but may differ in a detail not shown here. Identical values can stand only once.

Tests used:
Format in all cases: toxicity, cell-based
[1] = system: Fibroblast; assay: Multiplex assay against human fibroblast; conditions: 10 µM, compound concentration 10 uM
In short: (§1)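 Phenotypes for tubulin, mitochondrial mass and membrane permeability are expressed as per cents of healthy-nucleus cells. Cells were stained live at seeding with Hoechst33342, BioTracker Green Microtubule Cytoskeleton Dye, MitoTracker Red and Annexin V Alexa Fluor 680, then imaged after compound addition on a CQ1 microscope at 37°C and 5% CO2. Machine-learning gating in CellPathfinder separated Hoechst high-intensity objects from normal cells, divided normal cells by nuclear state (healthy, pyknosed, fragmented) and divided pyknosed cells into mitotic or apoptotic.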

[2] = system: U2OS; assay: Incucyte cell viability with U2OS; conditions: human, 10 µM, compound concentration 10 uM; further: filed as whole numbers so only -1 and 0 and 1 occur
[3] = system: HEK-293T; assay: Multiplex assay against HEK293T; conditions: human, 10 µM, compound concentration 10 uM; in short: as §1
[4] = system: HEK-293T; assay: Incucyte cell viability with HEK293T; conditions: human, 10 µM, compound concentration 10 uM; further: filed as whole numbers so only -1 and 0 and 1 occur
[5] = system: Fibroblast; assay: Incucyte cell viability with human fibroblast; conditions: 10 µM, compound concentration 10 uM; further: filed as whole numbers so only -1 and 0 and 1 occur
[6] = system: U2OS; assay: Multiplex assay against U2OS; conditions: human, 10 µM, compound concentration 10 uM; in short: as §1
[7] = 0 h, replicate number 1, timepoint 0 hours
[8] = 6 h, replicate number 1, timepoint 6 hours
[9] = 12 h, replicate number 1, timepoint 12 hours
[10] = 18 h, replicate number 1, timepoint 18 hours
[11] = 24 h, replicate number 1, timepoint 24 hours

## CCN1CCN(Cc2ccc(NC(=O)c3ccc(C)c(Oc4ccnc5[nH]ccc45)c3)cc2C(F)(F)F)CC1.Cl.Cl.Cl.O
[1]; 12 h, replicate 1
  Population Apoptotic (%): 75% and 44%
  Population Fragmented Nuclei (%): 42% and 25%
  Population Healthy Nuclei (%): 42% and 50%
  Population Hoechst High Intensity Objects (%): 20%
  Population Membrane Permeable-Phenotype (%): 6% and 2%
  Population Mitochondria Different-Phenotype (%): 8%
  Population Mitotic Cells (%): 25% and 55%
  Population Normal (%): 79%
  Population Pyknosed Nuclei (%): 14% and 25%
  Population Tubulin-Different-Phenotype (%): 13% and 25%
  Total Cell Count: 169 and 323
[1]; 12 h, replicate 2
  Population Fragmented Nuclei (%): 74% and 45%
  Population Healthy Nuclei (%): 23% and 34%
  Population Hoechst High Intensity Objects (%): 36% and 41%
  Population Membrane Permeable-Phenotype (%): 18% and 0%
  Population Mitochondria Different-Phenotype (%): 0% and 12%
  Population Mitotic Cells (%): 100% and 44%
  Population Normal (%): 63% and 58%
  Population Tubulin-Different-Phenotype (%): 18% and 37%
  Total Cell Count: 74 and 79
[1]; 24 h, replicate 1
  Population Apoptotic (%): 76% and 41%
  Population Fragmented Nuclei (%): 45% and 29%
  Population Healthy Nuclei (%): 46%
  Population Hoechst High Intensity Objects (%): 23% and 52%
  Population Membrane Permeable-Phenotype (%): 5% and 2%
  Population Mitochondria Different-Phenotype (%): 13% and 14%
  Population Mitotic Cells (%): 23% and 58%
  Population Normal (%): 76% and 47%
  Population Pyknosed Nuclei (%): 8% and 23%
  Population Tubulin-Different-Phenotype (%): 20% and 32%
  Total Cell Count: 210 and 306
[1]; 24 h, replicate 2
  Population Apoptotic (%): 50% and 30%
  Population Fragmented Nuclei (%): 59% and 50%
  Population Healthy Nuclei (%): 36% and 19%
  Population Hoechst High Intensity Objects (%): 38% and 40%
  Population Mitotic Cells (%): 50% and 69%
  Population Normal (%): 61% and 60%
  Population Tubulin-Different-Phenotype (%): 41% and 50%
  Total Cell Count: 76 and 70
[2]; [7]
  Growth Rate: 0
[2]; [8]
  Growth Rate: 0
[2]; 6 h, replicate number 2, timepoint 6 hours
  Growth Rate: 1
[2]; [9]
  Growth Rate: 0
[2]; [10]
  Growth Rate: 0
[2]; [11]
  Growth Rate: 0
[3]; 12 h, replicate 1
  Population Apoptotic (%): 19% and 50%
  Population Fragmented Nuclei (%): 21% and 19%
  Population Healthy Nuclei (%): 47% and 20%
  Population Hoechst High Intensity Objects (%): 20% and 25%
  Population Membrane Permeable-Phenotype (%): 5% and 7%
  Population Mitotic Cells (%): 80% and 49%
  Population Normal (%): 79% and 74%
  Population Pyknosed Nuclei (%): 31% and 60%
  Total Cell Count: 451 and 581
[3]; 12 h, replicate 2
  Population Fragmented Nuclei (%): 3% and 6%
  Population Healthy Nuclei (%): 66% and 86%
  Population Hoechst High Intensity Objects (%): 5% and 2%
  Population Membrane Permeable-Phenotype (%): 2% and 1%
  Population Mitotic Cells (%): 47% and 87%
  Population Normal (%): 94% and 97%
  Total Cell Count: 837 and 1347
[3]; 24 h, replicate 1
  Population Fragmented Nuclei (%): 21% and 23%
  Population Healthy Nuclei (%): 25% and 58%
  Population Hoechst High Intensity Objects (%): 29% and 13%
  Population Membrane Permeable-Phenotype (%): 8% and 7%
  Population Normal (%): 70% and 86%
  Total Cell Count: 528 and 497
[3]; 24 h, replicate 2
  Population Healthy Nuclei (%): 71% and 83%
  Population Hoechst High Intensity Objects (%): 6% and 5%
  Population Membrane Permeable-Phenotype (%): 1% and 3%
  Population Mitotic Cells (%): 32% and 91%
  Population Normal (%): 93% and 94%
  Total Cell Count: 779 and 2092
[4]; 0 h, replicate number 2, timepoint 0 hours
  Growth Rate: 0
[4]; [8]
  Growth Rate: 0
[4]; [9]
  Growth Rate: 0
[4]; [10]
  Growth Rate: 0
[4]; [11]
  Growth Rate: 0
[5]; [7]
  Growth Rate: 0
[5]; [8]
  Growth Rate: 1
[5]; [9]
  Growth Rate: 0
[5]; [10]
  Growth Rate: 0
[5]; [11]
  Growth Rate: 0
[6]; 12 h, replicate 1
  Population Apoptotic (%): 66% and 38%
  Population Healthy Nuclei (%): 34% and 87%
  Population Hoechst High Intensity Objects (%): 7% and 4%
  Population Membrane Permeable-Phenotype (%): 18% and 17%
  Population Mitotic Cells (%): 33% and 61%
  Population Normal (%): 92% and 95%
  Total Cell Count: 219 and 182
[6]; 12 h, replicate 2
  Population Fragmented Nuclei (%): 17% and 9%
  Population Healthy Nuclei (%): 40% and 83%
  Population Hoechst High Intensity Objects (%): 14% and 11%
  Population Membrane Permeable-Phenotype (%): 20% and 10%
  Population Mitotic Cells (%): 30% and 87%
  Population Normal (%): 85% and 88%
  Population Pyknosed Nuclei (%): 42%
  Total Cell Count: 113 and 91
[6]; 24 h, replicate 1
  Population Apoptotic (%): 37%
  Population Normal (%): 79% and 98%
  Population Pyknosed Nuclei (%): 10%
  Population Tubulin-Different-Phenotype (%): 10%
  Total Cell Count: 255 and 248
[6]; 24 h, replicate 2
  Population Apoptotic (%): 90% and 58%
  Population Fragmented Nuclei (%): 16% and 11%
  Population Hoechst High Intensity Objects (%): 23% and 18%
  Population Normal (%): 76% and 81%
  Total Cell Count: 133 and 117
